Reference: ChEMBL document CHEMBL5724801, “EUbOPEN Chemogenomics Library - Multiplex” (2024)
Where “and” joins values, the source holds several entries; their conditions need not be identical. Equal values may be shown once.

System: HEK-293T
Experiment: Multiplex assay against HEK293T
Format: toxicity, cell-based
Conditions: human
Procedure, shortened: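 With compound added, live cells were imaged on a CQ1 microscope at 37°C and 5% CO2; staining with Hoechst33342, BioTracker Green Microtubule Cytoskeleton Dye, MitoTracker Red and Annexin V Alexa Fluor 680 had been done at seeding. The CellPathfinder machine-learning gating scheme split cells into Hoechst high-intensity objects or normal cells, normal cells into healthy, pyknosed or fragmented nuclei, and pyknosed cells into mitotic or apoptotic. The tubulin, mitochondrial-mass and membrane-permeability phenotypes are per cents of healthy-nucleus cells.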

[1] = 12 h, 1 µM, compound concentration 1 uM
[2] = 12 h, 10 µM, compound concentration 10 uM
[3] = 24 h, 1 µM, compound concentration 1 uM
[4] = 24 h, 10 µM, compound concentration 10 uM
[5] = 48 h, 1 µM, compound concentration 1 uM
[6] = 48 h, 10 µM, compound concentration 10 uM

COc1ccccc1N1CCN(CCCCNC(=O)c2ccc3ccccc3c2)CC1.Cl
Population Apoptotic (%) [1]: 45% and 36%
Population Fragmented Nuclei (%) [1]: 7% and 6%
Population Healthy Nuclei (%) [1]: 81% and 79%
Population Hoechst High Intensity Objects (%) [1]: 6% and 5%
Population Mitochondria Different-Phenotype (%) [1]: 53% and 76%
Population Mitotic Cells (%) [1]: 54% and 63%
Population Normal (%) [1]: 93% and 94%
Population Tubulin-Different-Phenotype (%) [1]: 41% and 35%
Total Cell Count [1]: 430 and 354
Population Apoptotic (%) [2]: 71% and 70%
Population Fragmented Nuclei (%) [2]: 4% and 7%
Population Healthy Nuclei (%) [2]: 69% and 75%
Population Hoechst High Intensity Objects (%) [2]: 16% and 15%
Population Mitochondria Different-Phenotype (%) [2]: 90% and 93%
Population Mitotic Cells (%) [2]: 28% and 29%
Population Normal (%) [2]: 83% and 84%
Population Tubulin-Different-Phenotype (%) [2]: 75% and 72%
Total Cell Count [2]: 321 and 256
Population Apoptotic (%) [3]: 27% and 36%
Population Fragmented Nuclei (%) [3]: 8% and 7%
Population Healthy Nuclei (%) [3]: 78% and 82%
Population Hoechst High Intensity Objects (%) [3]: 6%
Population Mitochondria Different-Phenotype (%) [3]: 38% and 62%
Population Mitotic Cells (%) [3]: 72% and 63%
Population Normal (%) [3]: 93%
Population Tubulin-Different-Phenotype (%) [3]: 32% and 26%
Total Cell Count [3]: 561 and 444
Population Apoptotic (%) [4]: 56% and 60%
Population Fragmented Nuclei (%) [4]: 7% and 10%
Population Healthy Nuclei (%) [4]: 74% and 69%
Population Hoechst High Intensity Objects (%) [4]: 13% and 17%
Population Mitochondria Different-Phenotype (%) [4]: 96% and 94%
Population Mitotic Cells (%) [4]: 43% and 39%
Population Normal (%) [4]: 86% and 82%
Population Tubulin-Different-Phenotype (%) [4]: 87% and 66%
Total Cell Count [4]: 393 and 276
Population Apoptotic (%) [5]: 20% and 46%
Population Healthy Nuclei (%) [5]: 81% and 78%
Population Hoechst High Intensity Objects (%) [5]: 3% and 5%
Population Mitochondria Different-Phenotype (%) [5]: 34% and 37%
Population Mitotic Cells (%) [5]: 79% and 53%
Population Normal (%) [5]: 96% and 94%
Population Tubulin-Different-Phenotype (%) [5]: 20% and 22%
Total Cell Count [5]: 841 and 635
Population Apoptotic (%) [6]: 60% and 78%
Population Fragmented Nuclei (%) [6]: 8%
Population Healthy Nuclei (%) [6]: 77% and 78%
Population Hoechst High Intensity Objects (%) [6]: 8% and 10%
Population Mitochondria Different-Phenotype (%) [6]: 88% and 92%
Population Mitotic Cells (%) [6]: 40% and 21%
Population Normal (%) [6]: 91% and 89%
Population Tubulin-Different-Phenotype (%) [6]: 73% and 71%
Total Cell Count [6]: 519 and 329

Cc1ccc(-c2ccc(F)cc2COc2ccc(CCC(=O)O)cc2)cc1
Population Apoptotic (%) [1]: 42% and 33%
Population Fragmented Nuclei (%) [1]: 6%
Population Healthy Nuclei (%) [1]: 82% and 77%
Population Hoechst High Intensity Objects (%) [1]: 9%
Population Mitochondria Different-Phenotype (%) [1]: 36% and 50%
Population Mitotic Cells (%) [1]: 57% and 66%
Population Normal (%) [1]: 90%
Population Pyknosed Nuclei (%) [1]: 15%
Population Tubulin-Different-Phenotype (%) [1]: 18%
Total Cell Count [1]: 465 and 324
Population Apoptotic (%) [2]: 32% and 42%
Population Fragmented Nuclei (%) [2]: 10% and 7%
Population Healthy Nuclei (%) [2]: 79% and 83%
Population Hoechst High Intensity Objects (%) [2]: 7% and 6%
Population Mitochondria Different-Phenotype (%) [2]: 46% and 58%
Population Mitotic Cells (%) [2]: 67% and 57%
Population Normal (%) [2]: 92% and 93%
Population Pyknosed Nuclei (%) [2]: 10% and 9%
Population Tubulin-Different-Phenotype (%) [2]: 33% and 15%
Total Cell Count [2]: 329 and 396
Population Fragmented Nuclei (%) [3]: 10% and 9%
Population Healthy Nuclei (%) [3]: 82% and 80%
Population Hoechst High Intensity Objects (%) [3]: 3% and 7%
Population Mitochondria Different-Phenotype (%) [3]: 16% and 33%
Population Mitotic Cells (%) [3]: 84% and 47%
Population Normal (%) [3]: 96% and 92%
Population Pyknosed Nuclei (%) [3]: 7% and 9%
Population Tubulin-Different-Phenotype (%) [3]: 10% and 13%
Total Cell Count [3]: 688 and 445
Population Apoptotic (%) [4]: 36% and 51%
Population Fragmented Nuclei (%) [4]: 11% and 6%
Population Healthy Nuclei (%) [4]: 76% and 87%
Population Hoechst High Intensity Objects (%) [4]: 3%
Population Mitochondria Different-Phenotype (%) [4]: 30% and 37%
Population Mitotic Cells (%) [4]: 63% and 48%
Population Normal (%) [4]: 94% and 96%
Population Pyknosed Nuclei (%) [4]: 6%
Population Tubulin-Different-Phenotype (%) [4]: 18% and 13%
Total Cell Count [4]: 397 and 461
Population Apoptotic (%) [5]: 17% and 36%
Population Fragmented Nuclei (%) [5]: 15% and 14%
Population Healthy Nuclei (%) [5]: 79% and 77%
Population Hoechst High Intensity Objects (%) [5]: 1% and 2%
Population Mitochondria Different-Phenotype (%) [5]: 7% and 18%
Population Mitotic Cells (%) [5]: 82% and 63%
Population Normal (%) [5]: 98% and 97%
Population Pyknosed Nuclei (%) [5]: 5%
Population Tubulin-Different-Phenotype (%) [5]: 8% and 9%
Total Cell Count [5]: 1149 and 631
Population Apoptotic (%) [6]: 24% and 31%
Population Fragmented Nuclei (%) [6]: 12% and 15%
Population Healthy Nuclei (%) [6]: 78% and 79%
Population Hoechst High Intensity Objects (%) [6]: 2% and 4%
Population Mitochondria Different-Phenotype (%) [6]: 17% and 16%
Population Mitotic Cells (%) [6]: 75% and 68%
Population Normal (%) [6]: 97% and 95%
Population Pyknosed Nuclei (%) [6]: 5%
Population Tubulin-Different-Phenotype (%) [6]: 9% and 8%
Total Cell Count [6]: 713 and 702

C[C@H](C[C@H](N)C(=O)O)C(=O)O [2S,4R-4-METHYLGLUTAMATE]
Population Apoptotic (%) [1]: 6.61% and 13.76%
Population Fragmented Nuclei (%) [1]: 2.69% and 5.93%
Population Hoechst High Intensity Objects (%) [1]: 0.59% and 0.74%
Population Membrane Permeable-Phenotype (%) [1]: 0% and 5.56%
Population Mitochondria Different-Phenotype (%) [1]: 31.22% and 27.78%
Population Mitotic Cells (%) [1]: 93.39% and 86.24%
Population Normal (%) [1]: 99.41% and 99.26%
Population Pyknosed Nuclei (%) [1]: 36.12% and 80.74%
Total Cell Count [1]: 337 and 136
Population Apoptotic (%) [2]: 7.2% and 16.44%
Population Fragmented Nuclei (%) [2]: 3.38% and 3.49%
Population Hoechst High Intensity Objects (%) [2]: 0%
Population Membrane Permeable-Phenotype (%) [2]: 0%
Population Mitochondria Different-Phenotype (%) [2]: 31.06% and 20%
Population Mitotic Cells (%) [2]: 92.8% and 83.56%
Population Normal (%) [2]: 100%
Population Pyknosed Nuclei (%) [2]: 42.23% and 84.88%
Population Tubulin-Different-Phenotype (%) [2]: 3.73% and 10%
Total Cell Count [2]: 296 and 172
Population Apoptotic (%) [3]: 6.4% and 17.39%
Population Fragmented Nuclei (%) [3]: 1.63% and 2.47%
Population Healthy Nuclei (%) [3]: 75.77% and 26.54%
Population Hoechst High Intensity Objects (%) [3]: 0.36% and 0%
Population Membrane Permeable-Phenotype (%) [3]: 1.67% and 0%
Population Mitochondria Different-Phenotype (%) [3]: 13.13% and 13.95%
Population Mitotic Cells (%) [3]: 93.6% and 82.61%
Population Normal (%) [3]: 99.64% and 100%
Population Tubulin-Different-Phenotype (%) [3]: 10.5% and 2.33%
Population Apoptotic (%) [4]: 10.99% and 23.73%
Population Fragmented Nuclei (%) [4]: 1.21% and 2.99%
Population Healthy Nuclei (%) [4]: 80.4% and 38.31%
Population Hoechst High Intensity Objects (%) [4]: 0%
Population Membrane Permeable-Phenotype (%) [4]: 0.5% and 0%
Population Mitochondria Different-Phenotype (%) [4]: 14.57% and 6.49%
Population Mitotic Cells (%) [4]: 89.01% and 76.27%
Population Normal (%) [4]: 100%
Population Tubulin-Different-Phenotype (%) [4]: 7.29% and 2.6%
Total Cell Count [4]: 495 and 201
Population Fragmented Nuclei (%) [5]: 3.3% and 2.56%
Population Healthy Nuclei (%) [5]: 86.59% and 58.46%
Population Hoechst High Intensity Objects (%) [5]: 0% and 2.5%
Population Membrane Permeable-Phenotype (%) [5]: 4.15% and 2.63%
Population Mitochondria Different-Phenotype (%) [5]: 11.93% and 28.95%
Population Mitotic Cells (%) [5]: 93.48% and 76.32%
Population Normal (%) [5]: 100% and 97.5%
Population Apoptotic (%) [6]: 11.21% and 22.54%
Population Fragmented Nuclei (%) [6]: 1.13% and 2.5%
Population Healthy Nuclei (%) [6]: 90.25% and 75.31%
Population Hoechst High Intensity Objects (%) [6]: 0% and 0.93%
Population Membrane Permeable-Phenotype (%) [6]: 3.93% and 1.24%
Population Mitochondria Different-Phenotype (%) [6]: 12.14% and 16.6%
Population Mitotic Cells (%) [6]: 88.79% and 77.46%
Population Normal (%) [6]: 100% and 99.07%
Population Pyknosed Nuclei (%) [6]: 8.62% and 22.19%
